ChEMBL document CHEMBL1932995, “Synthesis of 5-aryl-1,4-benzodiazepine derivatives attached in resorcinaren-PAMAM dendrimers and their anti-cancer activity” (Bioorg Med Chem, 2012)
Calls of active or inactive are those of the source. The calls are words filed in the database; no cut-off is given here.

Key:
[1] = tested on: PC-3; test: Growth inhibition of human PC3 cells at 50 uM after 48 hrs by SRB assay; type: functional; settings: for inhibition of growth at 50 µM: PC-3, 48 h, read-out: GI
Method in brief: (§1)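 Cell lines obtained from NCI, grown in RPMI-1640 with 10% fetal bovine serum, 2 mM glutamine, penicillin G, streptomycin, amphotericin B and 1% non-essential amino acids, at 37 °C, humidified 5% CO2. Cell viability above 95% by trypan blue. Compounds tested in DMSO. Growth read by sulforhodamine B protein staining in microculture per NCI protocol, reported as % inhibition.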

[2] = tested on: HCT-15; test: Growth inhibition of human HCT15 cells at 50 uM after 48 hrs by SRB assay; type: functional; settings: for inhibition of growth at 50 µM: HCT-15, 48 h, read-out: GI; method in brief: as §1
[3] = tested on: SK-LU-1; test: Anticancer activity against human SKLU1 cells after 48 hrs by SRB assay; type: functional, cell-based
[4] = tested on: U-251; test: Growth inhibition of human U251 cells at 50 uM after 48 hrs by SRB assay; type: functional; settings: for inhibition of growth at 50 µM: U-251, 48 h, read-out: GI; method in brief: as §1
[5] = tested on: K562; test: Growth inhibition of human K562 cells at 50 uM after 48 hrs by SRB assay; type: functional; settings: for inhibition of growth at 50 µM: K562, 48 h, read-out: GI; method in brief: as §1
[6] = tested on: MCF7; test: Growth inhibition of human MCF7 cells at 50 uM after 48 hrs by SRB assay; type: functional; settings: for inhibition of growth at 50 µM: MCF7, 48 h, read-out: GI; method in brief: as §1
[7] = tested on: HCT-15; test: Anticancer activity against human HCT15 cells after 48 hrs by SRB assay; type: functional, cell-based
[8] = tested on: SK-LU-1; test: Growth inhibition of human SKLU1 cells at 50 uM after 48 hrs by SRB assay; type: functional; settings: for inhibition of growth at 50 µM: SK-LU-1, 48 h, read-out: GI; method in brief: as §1

Question: What does the source list for `COC(=O)CN1C(=O)CN=C(c2ccccc2Cl)c2cc(Cl)ccc21`?
Answer: inhibition of growth at 50 µM [1]: 12.8%; inhibition of growth at 50 µM [2]: 12.9%; IC50 [3]: Active; inhibition of growth at 50 µM [4]: 18.6%; inhibition of growth at 50 µM [5]: 15.9%; inhibition of growth at 50 µM [6]: 11.8%; IC50 [7]: Active; inhibition of growth at 50 µM [8]: 12.5%

Question: Which results are given for `Oc1cc(O)c2cc1C(CCc1ccccc1)c1cc(c(O)cc1O)C(CCc1ccccc1)c1cc(c(O)cc1O)C(CCc1ccccc1)c1cc(c(O)cc1O)C2CCc1ccccc1` (configuration not stated)?
Answer: inhibition of growth at 50 µM [1]: 5.4%; inhibition of growth at 50 µM [2]: 14.7%; inhibition of growth at 50 µM [4]: 47.6%; inhibition of growth at 50 µM [5]: 60.8%; inhibition of growth at 50 µM [6]: 21.5%; inhibition of growth at 50 µM [8]: 14.8%

Question: How did the inhibition of growth at 50 µM [1] turn out when `COC(=O)CN1C(=O)CN=C(c2ccccc2)c2cc([N+](=O)[O-])ccc21` was run?
Answer: 22.3%

Question: And the inhibition of growth at 50 µM [2]?
Answer: 25.2%

Question: What about the inhibition of growth at 50 µM [4] of the same compound?
Answer: 33.7%

Question: What about the inhibition of growth at 50 µM [5] of the same compound?
Answer: 30.6%

Question: And the inhibition of growth at 50 µM [6]?
Answer: 22.2%

Question: What about the inhibition of growth at 50 µM [8] of the same compound?
Answer: 27.5%

Question: What does the source list for `COC(=O)CN1C(=O)CN=C(c2ccccc2)c2cc(Cl)ccc21`?
Answer: inhibition of growth at 50 µM [1]: 12.3%; inhibition of growth at 50 µM [2]: 12%; IC50 [3]: Active; inhibition of growth at 50 µM [4]: 11.7%; inhibition of growth at 50 µM [5]: 19.7%; inhibition of growth at 50 µM [6]: 19.3%; IC50 [7]: Active; inhibition of growth at 50 µM [8]: 13.2%

Question: For `CCCCCCCCCCCC1c2cc(c(OCC(=O)NCCN(CCC(=O)NCCN)CCC(=O)NCCN)cc2OCC(=O)NCCN(CCC(=O)NCCN)CCC(=O)NCCN)C(CCCCCCCCCCC)c2cc(c(OCC(=O)NCCN(CCC(=O)NCCN)CCC(=O)NCCN)cc2OCC(=O)NCCN(CCC(=O)NCCN)CCC(=O)NCCN)C(CCCCCCCCCCC)c2cc(c(OCC(=O)NCCN(CCC(=O)NCCN)CCC(=O)NCCN)cc2OCC(=O)NCCN(CCC(=O)NCCN)CCC(=O)NCCN)C(CCCCCCCCCCC)c2cc1c(OCC(=O)NCCN(CCC(=O)NCCN)CCC(=O)NCCN)cc2OCC(=O)NCCN(CCC(=O)NCCN)CCC(=O)NCCN` (configuration not stated), which inhibition of growth at 50 µM [1] is on record?
Answer: 38.5%

Question: And the inhibition of growth at 50 µM [2]?
Answer: 91.3%

Question: And the inhibition of growth at 50 µM [4]?
Answer: 56.5%

Question: And the inhibition of growth at 50 µM [5]?
Answer: 100%

Question: And the inhibition of growth at 50 µM [6]?
Answer: 92%

Question: And the inhibition of growth at 50 µM [8]?
Answer: 100%

Question: With `COC(=O)CN1C(=O)CN=C(c2ccccc2F)c2cc(Cl)ccc21` as the compound, how does the inhibition of growth at 50 µM [1] read?
Answer: 22.4%

Question: What about the inhibition of growth at 50 µM [2] of the same compound?
Answer: 26%

Question: And the inhibition of growth at 50 µM [4]?
Answer: 20.7%

Question: And the inhibition of growth at 50 µM [5]?
Answer: 27.2%

Question: And the inhibition of growth at 50 µM [6]?
Answer: 24.5%

Question: What about the inhibition of growth at 50 µM [8] of the same compound?
Answer: 19.8%

Question: For `NCCNC(=O)COc1cc(OCC(=O)NCCN)c2cc1C(CCc1ccccc1)c1cc(c(OCC(=O)NCCN)cc1OCC(=O)NCCN)C(CCc1ccccc1)c1cc(c(OCC(=O)NCCN)cc1OCC(=O)NCCN)C(CCc1ccccc1)c1cc(c(OCC(=O)NCCN)cc1OCC(=O)NCCN)C2CCc1ccccc1` (configuration not stated), which inhibition of growth at 50 µM [1] is on record?
Answer: 29%

Question: And the inhibition of growth at 50 µM [2]?
Answer: 34.9%

Question: And the inhibition of growth at 50 µM [4]?
Answer: 37%

Question: What about the inhibition of growth at 50 µM [5] of the same compound?
Answer: 35.3%

Question: And the inhibition of growth at 50 µM [6]?
Answer: 33.2%

Question: And the inhibition of growth at 50 µM [8]?
Answer: 30.9%

Question: What does the source list for `NCCNC(=O)CCN(CCNC(=O)COc1cc(OCC(=O)NCCN(CCC(=O)NCCN)CCC(=O)NCCN)c2cc1C(CCc1ccccc1)c1cc(c(OCC(=O)NCCN(CCC(=O)NCCN)CCC(=O)NCCN)cc1OCC(=O)NCCN(CCC(=O)NCCN)CCC(=O)NCCN)C(CCc1ccccc1)c1cc(c(OCC(=O)NCCN(CCC(=O)NCCN)CCC(=O)NCCN)cc1OCC(=O)NCCN(CCC(=O)NCCN)CCC(=O)NCCN)C(CCc1ccccc1)c1cc(c(OCC(=O)NCCN(CCC(=O)NCCN)CCC(=O)NCCN)cc1OCC(=O)NCCN(CCC(=O)NCCN)CCC(=O)NCCN)C2CCc1ccccc1)CCC(=O)NCCN` (configuration not stated)?
Answer: growth inhibition (GI) [1]: Active; growth inhibition (GI) [2]: Active; IC50 [3]: Active; growth inhibition (GI) [4]: Active; growth inhibition (GI) [5]: Active; growth inhibition (GI) [6]: Active; IC50 [7]: Active; growth inhibition (GI) [8]: Active

Question: Which results are given for `CCCCCCCCCCCC1c2cc(c(OCC(=O)NCCN)cc2OCC(=O)NCCN)C(CCCCCCCCCCC)c2cc(c(OCC(=O)NCCN)cc2OCC(=O)NCCN)C(CCCCCCCCCCC)c2cc(c(OCC(=O)NCCN)cc2OCC(=O)NCCN)C(CCCCCCCCCCC)c2cc1c(OCC(=O)NCCN)cc2OCC(=O)NCCN` (configuration not stated)?
Answer: growth inhibition (GI) [1]: Active; inhibition of growth at 50 µM [2]: 31.5%; IC50 [3]: Active; inhibition of growth at 50 µM [4]: 18.1%; inhibition of growth at 50 µM [5]: 11.2%; growth inhibition (GI) [6]: Active; IC50 [7]: Active; inhibition of growth at 50 µM [8]: 16.2%
